# ASAP1 GAP inh: ASAP1 ArfGAP inhibition; Q9ULH1; ASAP1-stimulated ARF1 GTP hydrolysis, GDP FP detection; inhibition, % at 16.5 µM; 0.19% of 360,000 active; in the data active = inhibition above about 25%;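 note: 0% = vehicle with enzyme and substrate and 100% = no enzyme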
# C2C12 statin: suppression of simvastatin myotoxicity | 0.78% of 330,000 active | AID 602340 | rescue of ATP level, % at 7.49 µM | C2C12 myotubes + simvastatin, ATP luminescence, 48 h; scaled: DMSO 0, geranylgeraniol control 100;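 active = mean ATP rescue above about 67%, or every replicate alone reaching that limit, limit read from the data, passing the limit was not always enough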;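 note: myotubes were challenged with 10 µM simvastatin during compound exposure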
# ARFGAP1 inh: rat ARFGAP1 inhibition | Q62848 | Arfgap1-stimulated ARF1 GTP hydrolysis, GDP FP detection | inhibition, % at 16.5 µM | 0.26% of 360,000 active | AID 651572;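 active = inhibition above a per-plate limit, mean inhibition of low control wells plus 3 SD, cut at about 25% in these data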;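 note: 0% = DMSO wells with enzyme and 100% = wells lacking Arfgap1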
#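 system = rat Arfgap1 catalytic domain, aa 1-136 | technique = FP, GDP Alexa 633 tracer displaced from anti-GDP antibody, 620/688 nm | compound = one concentration, 16.5 µM, DMSO 1.26% | medium = HEPES-based buffer, pH 7.5 | timing = compound-enzyme preincubation 20 min, reaction 120 min, detection 60 min, 25 °C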
# A3G deaminase: blocks human APOBEC3G single-stranded DNA deamination. Q9HC16. recombinant A3G, ssDNA deamination FAM/TAMRA fluorescence. inhibition, % at 20 µM. 0.28% of 330,000 active. AID 493012;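 active = inhibition of at least 40% at 20 µM, with no more than 30% in the related APOBEC3A deaminase screen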;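 note: plate controls were DMSO wells with A3G for no effect and wells lacking A3G enzyme for full effect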
# Target sequence (Q9HC16 whole entry, looked up): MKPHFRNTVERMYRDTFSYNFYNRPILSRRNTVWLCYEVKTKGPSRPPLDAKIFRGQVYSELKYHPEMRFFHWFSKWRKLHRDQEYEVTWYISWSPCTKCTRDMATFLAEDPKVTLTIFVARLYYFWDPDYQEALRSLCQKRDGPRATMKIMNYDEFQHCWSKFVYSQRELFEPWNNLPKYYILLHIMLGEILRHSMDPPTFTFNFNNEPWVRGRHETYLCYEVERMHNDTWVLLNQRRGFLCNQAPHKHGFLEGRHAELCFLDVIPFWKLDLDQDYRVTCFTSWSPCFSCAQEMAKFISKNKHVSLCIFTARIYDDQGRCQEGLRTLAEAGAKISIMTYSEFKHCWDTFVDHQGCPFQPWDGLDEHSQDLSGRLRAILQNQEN
# Mot1-301 SUMO: SUMOylation pathway inhibition by Mot1-301 growth rescue; AID 2716; 1% of 320,000 active; S. cerevisiae Mot1-301 growth rescue, ATP luminescence, 38.5C; percent above DMSO median, 100 means doubled; growth rescue, % at 18.8 µM;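 active = every valid replicate shows activation above 250% relative to neutral control wells; inactive = the rest, any valid replicate at or below 250%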;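 note: OY570 slx delta 5 strain wells were the positive control but not used for scaling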
# A3A deaminase: human APOBEC3A DNA deaminase inhibition; recombinant A3A, FAM/TAMRA ssDNA deamination fluorescence; P31941; AID 493011; 0.41% of 330,000 active; inhibition, % at 20 µM;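 active = at least 40% inhibition at 20 µM here, with at most 30% in a related deaminase screen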;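 note: plate controls were A3A with DMSO for no effect and wells lacking A3A enzyme for full effect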
# Target sequence (P31941 whole entry, looked up): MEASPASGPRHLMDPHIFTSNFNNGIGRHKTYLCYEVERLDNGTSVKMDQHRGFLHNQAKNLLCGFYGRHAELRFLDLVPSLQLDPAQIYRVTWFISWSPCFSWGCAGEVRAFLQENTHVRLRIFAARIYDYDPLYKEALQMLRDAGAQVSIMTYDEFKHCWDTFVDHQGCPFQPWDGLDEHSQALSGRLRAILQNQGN
# Mot1 SUMO dose: SUMO pathway inhibitors in yeast Mot1-301 growth; shares compounds with Mot1-301 SUMO; S. cerevisiae Mot1-301 galactose growth, ATP luminescence, 24 h; -100 = growth of slx-deleted rescue strain; growth activity, percent, % at 42 µM; 2,300 tested, under 10 active; AID 493004;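 active = Signal drops as the depositor expects, and the fitted half-maximal dose is no more than ten times the top valid tested dose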;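 note: more negative values mean stronger growth rescue toward the control strain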
# The depositor's hits bear a star; · = not tested or not shown; + = active, no number; [ ] = dose if it differs, or a comment. This is a sample that favours compounds with a hit; in the whole collection about 2.1% have one here.
SMILES,ASAP1 GAP inh,C2C12 statin,ARFGAP1 inh,A3G deaminase,Mot1-301 SUMO,A3A deaminase,Mot1 SUMO dose
CCn1nccc1C(=O)Nc1nccs1,-5.2,·,1.1,-3.2,705.8*,0.4,-0.2
O=c1nc(-c2ccccc2)c(-c2ccccc2)n[nH]1,-0.7,-8.7,10.4,·,-6.3,·,·
C[C@H]1O[C@H]1P(=O)(O)O,1.5,1.1,4.6,-6.0,974.8*,-2.3,0.8
COc1ccc(N2CCN(CCCNC(=O)C(=O)c3c(C)[nH]c4ccccc34)CC2)cc1,-1.4,8.3,-6.0,-1.2,413.1*,-8.5,0.1[21 µM]
Cc1noc(C)c1NC(=O)Nc1ccc2c(c1)C(=O)N([C@H](C)CO)C[C@@H](C)[C@H](CN(C)Cc1ccc(C(=O)O)cc1)OCCCC[C@@H](C)O2,·,-1.3,·,·,·,·,·
CO[C@@H]1CN(C)C(=O)c2ccc(NC(=O)C3CC3)cc2OC[C@@H](C)N(C)C[C@H]1C,·,-8.5,·,·,·,·,·
CCCOc1ccc(C(=O)NCc2ccco2)cc1,-13.5,-8.2,1.9,-7.1,684.5*,-4.2,-0.2
CC=Cc1ccc2n(c1=O)C[C@@H]1[C@@H](CO)[C@H](C(=O)NCc3ccccc3F)N(CC)[C@H]21 (mixture of isomers),·,19.0,·,·,·,·,·
CCOc1ccccc1NC(=O)C1COc2ccccc2O1 (centres undefined),-2.3,-4.1,-2.5,0.7,-4.0,3.6,·
CN(CP(=O)(O)C(O)c1ccccc1)S(C)(=O)=O (centres undefined),6.3,-0.8,-3.3,-1.0,935.3*,-0.8,0.3
O=C(CN1CCc2ccccc21)NN1CC(=O)N(c2ccc(Cl)cc2)CC1=O,-4.8,·,0.2,-5.1,483.7*,-3.3,-0.7
COc1cccc(S(=O)(=O)N[C@H]2C=C[C@H](CC(=O)NCc3ccccc3)O[C@@H]2CO)c1,·,-6.5,·,·,·,·,·
COc1ccc(-c2c(C#Cc3ccc(N(C)C)cc3)c3ccccc3n2C)cc1,-1.4,6.7,-3.7,-4.0,-11.2,-0.1,·
Cc1ccc(-c2cnc3c(c2)C(=O)N([C@H](C)CO)C[C@@H](C)[C@H](CN(C)C)O3)cc1,·,12.0,·,·,·,·,·
CC(=O)c1c(N)[nH]c(-c2ccccc2)nc1=S,·,23.5,·,-8.6,886.3*,-8.2,0.3
C(=N\Nc1ccc2nncn2n1)/c1ccccn1,-2.4,·,3.5,-2.3,498.8*,-0.6,0.2
Cc1ccc(CCNC(=O)c2nn(C)c3c2CS(=O)(=O)c2ccccc2-3)cc1,11.7,-17.3,13.1,-5.5,-7.2,-2.4,·
Cc1cc(C)cc(C(=O)NC(CC(N)=O)c2ccc(NCCN3CCOCC3)c([N+](=O)[O-])c2)c1 (centres undefined),9.5,-1.2,1.4,-2.9,644.2*,2.1,1.1
CC(=O)N(C)C[C@@H]1Oc2cc(C#CC3CCCC3)ccc2S(=O)(=O)N([C@@H](C)CO)C[C@H]1C,·,-6.5,·,·,·,·,·
Cn1ncc([N+](=O)[O-])c1C(=O)Nc1ccn(Cc2ccccc2F)n1,-5.2,1.8,8.6,-0.3,-1.7,1.8,·
Cc1cc(C(=O)Nc2ccc3c(c2)C(=O)N(C)[C@H]2CC[C@@H](CC(=O)N[C@H](C)c4ccccc4)O[C@@H]2CO3)no1,·,-1.5,·,·,·,·,·
CCCSc1nnc(NC(=O)CSc2sc3c(O)cc(=O)[nH]c3c2C#N)s1,15.9,-23.3,-10.0,42.1,754.0*,62.4,0.4
Cc1cccc(/C=N/NC(=O)Cc2cccs2)c1,4.0,·,3.2,-2.6,908.2*,-1.1,-0.2
CCCC#Cc1ccc2c(c1)O[C@@H](CN(C)Cc1ccncc1)[C@@H](C)CN([C@H](C)CO)S2(=O)=O,·,24.6,·,·,·,·,·
Cc1ccc(-c2noc(C3CCCN(S(=O)(=O)c4ccc5ccccc5c4)C3)n2)o1 (centres undefined),-0.8,·,-17.0,-2.8,765.4*,-2.1,0.4
SMILES,ASAP1 GAP inh,C2C12 statin,ARFGAP1 inh,A3G deaminase,Mot1-301 SUMO,A3A deaminase,Mot1 SUMO dose
COc1ccccc1NC(=O)CN(c1ccc(C)cc1)S(=O)(=O)c1c(C)n[nH]c1C,4.9,·,0.9,-6.8,981.5*,-5.9,0.6
c1ccc2c(c1)OCCOCCOc1ccccc1OCCOCCO2,2.6,·,-12.6,-1.7,734.9*,6.8,0.8
CC(=O)OCC(OC(C)=O)C(OC(C)=O)C(OC(C)=O)C(=O)Nc1ccccc1 (centres undefined),1.6,·,-12.9,-6.3,385.6*,-3.0,-0.2
CO[C@@H](CN(C)S(=O)(=O)c1ccc(Cl)cc1)[C@H](C)CN(C(=O)Nc1ccccc1F)[C@H](C)CO,·,14.3,·,·,·,·,·
CC1(OC(=O)CCc2ccccc2)C(=O)C=C2C=C(c3ccc(C#N)cc3)N(C3CCCC3)C=C2C1=O (centres undefined),0.7,5.5,5.5,-12.6,645.4*,-7.2,0.2
Cc1ccc(CNC(=O)CCNS(=O)(=O)c2ccc(C)cc2)cc1,2.6,21.8,1.4,-1.1,-18.7,0.3,·
COc1ccc(S(=O)(=O)N(C)C[C@H]2OCCCC[C@H](C)Oc3ccc(NS(=O)(=O)c4ccc(F)cc4)cc3C(=O)N([C@H](C)CO)C[C@H]2C)cc1,·,-5.6,·,·,·,·,·
Cc1cc(C(=O)Nc2cccc3c2O[C@@H](CN(C)Cc2ccc4c(c2)OCO4)[C@@H](C)CN([C@H](C)CO)C3=O)n(C)n1,·,12.2,·,·,·,·,·
COc1ccccc1C(=O)N1C[C@@H]2[C@H](c3ccccc31)[C@H](CO)N2CC1CCOCC1,·,-1.2,·,·,·,·,·
O=C(Cc1ccccn1)NCC[C@H]1CC[C@@H](NC(=O)Nc2ccccc2)[C@H](CO)O1,·,1.1,·,·,·,·,·
CO[C@H]1CN(C)C(=O)c2cc(NC(C)=O)ccc2OC[C@H](C)N(C(=O)c2ccccc2F)C[C@@H]1C,·,-7.5,·,·,·,·,·
CCCC#Cc1cnc2c(c1)C(=O)N([C@@H](C)CO)C[C@@H](C)[C@@H](CN(C)C(=O)c1ccc3c(c1)OCO3)O2,·,-5.7,·,·,·,·,·
Cc1ccc(NC(=O)CN2CCN(CCN=CC3=C(O)CC(C)(C)CC3=O)CC2)cc1,21.2,·,11.0,-3.6,984.7*,-1.9,0.7
CC(=O)Nc1ccccc1C(=O)C(=O)Nc1ccc(C(=O)NCC2CCCO2)cc1 (centres undefined),0.1,-0.6,4.2,-4.1,916.8*,-2.1,-0.3
O=C(C[C@H]1CC[C@H](NC(=O)C2CC2)[C@H](CO)O1)NCc1ccccc1Cl,·,0.3,·,·,·,·,·
C/C(=N\NC(=O)c1ccc(Cl)cc1)c1cccnc1,-1.9,-17.7,8.7,-3.8,713.6*,-0.1,0.8
